The list is not random: actives were taken first. Their share in the collection is about 4.8%.
HSF-1 act: increases HSF-1 driven luciferase reporter signal | NIH3T3-HGL HSF-1 luciferase reporter, MG132, 8 h; 100% = twice DMSO control signal | activation, % at 9 µM | 300,000 tested, 1.7% active;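 active = mean replicate activation of at least 50% with a set share of replicates each reaching 50%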
Jurkat NFkB inh: lowers PMA/ionomycin-induced NF-kB signal in Jurkat cells. PMA/ionomycin-induced NF-kB luciferase reporter, luminescence. 330,000 tested, 0.53% active. inhibition, % at 4 µM. AID 435003; in the data active = inhibition above about 50%
697 NFkB inh: inhibitors of the PMA/ionomycin-induced NF-kB reporter in 697 B cells; 697 B-cell NF-kB luciferase reporter, 16 h; inhibition, % at 4 µM; 330,000 tested, 0.33% active; in the data active = inhibition above about 35%
T cruzi repl: blocks replication of Trypanosoma cruzi. T. cruzi beta-gal in NIH3T3, luminescence, 90 h. inhibition, % (no concentration beside the values). 300,000 tested, 1.4% active;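 active = mean inhibition across valid replicates above about 55%, limit read from the data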;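 also: signal also drops with host cell toxicity which is not excluded here; higher percent means less beta-gal luminescence so fewer parasites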
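Assay system: NIH/3T3 host cells with β-galactosidase reporter T. cruzi; input: 5,000 host fibroblasts per well; compound: single 50 nL compound addition per well in DMSO; timing: ≥90 h infection period, 3 h prior cell attachment; measured by: GalScreen β-gal luminescence, detergent lysis, 60 min; evaluation: percent inhibition of parasite-derived β-gal signal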
HSF1 inh: HSF1 inhibition; 300,000 tested, 0.77% active; NIH3T3-HGL HSE-luciferase, MG132-induced, luminescence 8 h; active compounds read low; AID 2098; activity change, negative = inhibition, % at 7.5 µM (by protocol);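 active = more than half of replicate wells show activity change below -50%, luminescence cut by over half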;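 also: luciferase reports HSF-1 transcriptional activity via heat shock element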
GPR7 antagonist: human neuropeptides B/W receptor 1 antagonism. P48145. GPR7-expressing cells, fluorescence antagonist assay. inhibition, % at 4.4 µM. 290,000 tested, 1.1% active. AID 1861; in the data active = inhibition above about 16%, passing the limit was not always enough;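 also: cells stimulated with the agonist NPW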
Target sequence (P48145 whole entry, looked up): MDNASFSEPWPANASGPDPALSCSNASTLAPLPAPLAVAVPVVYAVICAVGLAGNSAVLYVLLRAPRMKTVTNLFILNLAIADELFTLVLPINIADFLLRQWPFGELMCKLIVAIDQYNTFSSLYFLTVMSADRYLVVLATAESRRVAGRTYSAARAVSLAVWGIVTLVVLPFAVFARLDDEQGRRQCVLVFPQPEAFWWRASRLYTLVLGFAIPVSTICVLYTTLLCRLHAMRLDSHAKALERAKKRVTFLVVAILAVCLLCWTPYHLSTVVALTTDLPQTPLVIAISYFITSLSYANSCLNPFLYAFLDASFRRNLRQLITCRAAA
Jurkat NFkB conf: inhibitors of the PMA/ionomycin-induced NF-kB reporter in Jurkat cells, retest; 2,700 tested, 27% active; shares compounds with Jurkat NFkB inh; inhibition, % at 4 µM; Jurkat NF-kB luciferase, 16 h;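 active = inhibition reaching about 45% at 4 µM in either replicate, limit read from the data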
Numbers stand for hits.

`COC(=O)c1ccc(/C=C2/SC(=S)N(CCCC(=O)Nc3ccc(O)cc3)C2=O)cc1` gave HSF-1 act inactive, Jurkat NFkB inh inactive, 697 NFkB inh inactive, T cruzi repl inactive, HSF1 inh inactive and GPR7 antagonist inactive.
For CCN(c1ccccc1)S(=O)(=O)c1ccc(C(=O)NC2CCN(Cc3ccccc3)CC2)cc1 the results were HSF-1 act inactive, Jurkat NFkB inh 74, 697 NFkB inh inactive, HSF1 inh inactive and Jurkat NFkB conf 65.
`O=C(NC1CCC(CC2CCC(NC(=O)C(Cl)Cl)CC2)CC1)C(Cl)Cl` (stereo not given) gave HSF-1 act inactive, Jurkat NFkB inh inactive, 697 NFkB inh inactive, T cruzi repl inactive, HSF1 inh inactive and GPR7 antagonist inactive.
Screening O=c1cc(-c2cccc(F)c2)[nH]c2ccccc12 returned HSF-1 act inactive, Jurkat NFkB inh 72, 697 NFkB inh inactive, T cruzi repl inactive, HSF1 inh inactive, GPR7 antagonist inactive and Jurkat NFkB conf 62.
Cc1ccc(NC(=O)/C=C/c2ccc([N+](=O)[O-])s2)cc1 was read as HSF-1 act inactive, Jurkat NFkB inh inactive, 697 NFkB inh inactive, T cruzi repl inactive, HSF1 inh inactive and GPR7 antagonist inactive.
For Cc1ccc(S(=O)(=O)N2CCN(C(=O)Cn3c(=O)oc4ccccc43)CC2)c(C)c1 the results were Jurkat NFkB inh inactive and 697 NFkB inh inactive.
For CN(C)CCCNc1c2ccccc2nc2ccccc12 the results were HSF-1 act inactive, Jurkat NFkB inh 99, 697 NFkB inh inactive, T cruzi repl 68, HSF1 inh inactive, GPR7 antagonist inactive and Jurkat NFkB conf inactive.
Screening Cc1cc(/C=C(\C#N)C(=O)Nc2ccccc2F)c(C)[nH]1 returned HSF-1 act 60.2, Jurkat NFkB inh inactive, 697 NFkB inh inactive, T cruzi repl inactive, HSF1 inh inactive, GPR7 antagonist inactive and Jurkat NFkB conf inactive.
Screening O=C1CC(c2cc(F)ccc2F)c2cc3c(cc2N1)CCC3 (stereo not given) returned HSF-1 act inactive, Jurkat NFkB inh 71.1, 697 NFkB inh inactive, T cruzi repl inactive, HSF1 inh inactive, GPR7 antagonist inactive and Jurkat NFkB conf 51.7.
O=C(Nc1ccc(N2CCOCC2)c(Cl)c1)c1cccc(F)c1 was read as Jurkat NFkB inh inactive, 697 NFkB inh inactive, GPR7 antagonist inactive and Jurkat NFkB conf inactive.
Screening CCN(CC(=O)NCc1cccs1)S(=O)(=O)c1ccccc1Cl returned HSF-1 act inactive, Jurkat NFkB inh inactive, 697 NFkB inh inactive, T cruzi repl inactive and HSF1 inh inactive.
`Cc1ccc(C2=NNC(c3cccc(F)c3)S2)cc1` (stereo not given) gave Jurkat NFkB inh inactive, 697 NFkB inh inactive, GPR7 antagonist inactive and Jurkat NFkB conf inactive.
For O=C(Cc1ccc(-c2ccccc2)cc1)NCc1ccccc1 the results were HSF-1 act inactive, Jurkat NFkB inh 62, 697 NFkB inh inactive, T cruzi repl inactive, HSF1 inh inactive, GPR7 antagonist inactive and Jurkat NFkB conf inactive.
`CC(NC(=O)CSC(=S)N1CCCC1)c1ccc(S(N)(=O)=O)cc1` (stereo not given) gave HSF-1 act inactive, Jurkat NFkB inh inactive, 697 NFkB inh inactive, T cruzi repl inactive and HSF1 inh inactive.
Screening Cc1cc(C)cc(NC2=NC3(CCCCC3)N=C(N)N2)c1 returned HSF-1 act inactive, Jurkat NFkB inh 66, 697 NFkB inh inactive, T cruzi repl inactive, HSF1 inh inactive, GPR7 antagonist inactive and Jurkat NFkB conf inactive.
For O=C1C=C(c2ccc3cc[nH]c3c2)C[C@@H](c2ccc3c(c2)OCO3)C1 the results were Jurkat NFkB inh 53, 697 NFkB inh inactive and Jurkat NFkB conf inactive.
`CSc1nc2ccccc2cc1/C=C(\C#N)c1cccc(Cl)c1` gave HSF-1 act inactive, Jurkat NFkB inh 54, 697 NFkB inh inactive, T cruzi repl inactive, HSF1 inh inactive, GPR7 antagonist inactive and Jurkat NFkB conf inactive.
Cc1c(C(=O)C(=O)N2CC=C(c3ccccc3)CC2)c2ccccc2n1C was read as HSF-1 act inactive, Jurkat NFkB inh 53, 697 NFkB inh inactive, T cruzi repl inactive, HSF1 inh inactive, GPR7 antagonist inactive and Jurkat NFkB conf inactive.
